# Assays:
# [1] = species on record: Homo sapiens; assay: Selectivity index, ratio of IC50 for recombinant human MAO-A to IC50 for recombinant human MAO-B
# Method in brief: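 Commercial human MAO-A (1.1 μg protein) and MAO-B (7.5 μg protein) adjusted to equal velocity (165 pmol p-tyramine/min). Compounds from 10 mM DMSO stock diluted in 0.05 M potassium phosphate, pH 7.4. Preincubated with enzyme 15 min at 37 °C in the dark; 200 μM Amplex Red, 2 U/mL HRP, 2 mM p-tyramine added for 20 min at 37 °C.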
# [2] = molecular target: T1, Amine oxidase [flavin-containing] A (Homo sapiens, UniProt P21397); assay: Inhibition of recombinant human MAO-A using p-tyramine as substrate preincubated for 15 mins followed by substrate addition measured after 20 mins by amplex red reagent based fluorescence assay
# T1 sequence (P21397 whole entry): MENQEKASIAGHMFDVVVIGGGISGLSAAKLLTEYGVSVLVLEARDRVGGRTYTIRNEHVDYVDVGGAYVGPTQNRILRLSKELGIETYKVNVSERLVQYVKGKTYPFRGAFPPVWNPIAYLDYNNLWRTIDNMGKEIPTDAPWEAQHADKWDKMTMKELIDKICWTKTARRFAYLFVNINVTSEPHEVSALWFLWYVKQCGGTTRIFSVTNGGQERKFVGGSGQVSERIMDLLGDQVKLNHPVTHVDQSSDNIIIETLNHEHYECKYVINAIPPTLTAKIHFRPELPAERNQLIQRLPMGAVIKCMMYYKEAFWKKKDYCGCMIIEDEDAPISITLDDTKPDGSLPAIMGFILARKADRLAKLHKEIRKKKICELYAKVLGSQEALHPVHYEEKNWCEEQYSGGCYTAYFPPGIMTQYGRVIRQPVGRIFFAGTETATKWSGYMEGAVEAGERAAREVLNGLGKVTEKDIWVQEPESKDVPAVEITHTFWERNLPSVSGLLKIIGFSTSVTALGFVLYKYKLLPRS
# [3] = molecular target: Amyloid-beta precursor protein (Homo sapiens) (UniProt P05067); assay: Inhibition of self-induced Amyloid beta (1 to 42) (unknown origin) aggregation at 25 uM after 48 hrs by thioflavin T-based fluorometric assay relative to control
# Sequence of Amyloid-beta precursor protein (Homo sapiens) (P05067 whole entry): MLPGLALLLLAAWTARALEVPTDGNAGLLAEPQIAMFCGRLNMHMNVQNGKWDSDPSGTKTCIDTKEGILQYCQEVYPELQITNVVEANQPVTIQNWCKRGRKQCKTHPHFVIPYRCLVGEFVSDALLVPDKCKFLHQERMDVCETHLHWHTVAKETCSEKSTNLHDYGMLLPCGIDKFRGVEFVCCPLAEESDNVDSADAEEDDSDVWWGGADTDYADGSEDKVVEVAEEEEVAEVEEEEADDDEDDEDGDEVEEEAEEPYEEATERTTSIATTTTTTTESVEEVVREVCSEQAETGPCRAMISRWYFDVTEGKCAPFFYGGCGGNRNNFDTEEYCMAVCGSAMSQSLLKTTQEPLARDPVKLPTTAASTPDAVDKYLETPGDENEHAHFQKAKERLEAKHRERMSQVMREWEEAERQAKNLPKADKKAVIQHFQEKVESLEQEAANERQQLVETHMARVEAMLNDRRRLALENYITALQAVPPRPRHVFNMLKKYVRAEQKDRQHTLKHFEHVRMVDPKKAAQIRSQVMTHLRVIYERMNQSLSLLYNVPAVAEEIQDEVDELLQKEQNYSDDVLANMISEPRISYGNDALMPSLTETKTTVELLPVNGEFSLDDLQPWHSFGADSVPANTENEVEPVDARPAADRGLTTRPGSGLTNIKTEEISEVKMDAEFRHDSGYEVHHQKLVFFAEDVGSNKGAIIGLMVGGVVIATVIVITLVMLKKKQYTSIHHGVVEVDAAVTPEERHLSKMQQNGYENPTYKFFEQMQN
# Method in brief: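 Aβ1-42 stock (2000 μM in 1% ammonium hydroxide) diluted in 50 mM phosphate pH 7.4. Peptide (final 25 μM) incubated with or without compound (25 μM) at 37 °C for 48 h. Then diluted in 50 mM glycine-NaOH pH 8.0 containing 5 μM thioflavin T, read after 5 min (ex 446/em 490 nm). Inhibition = (1 − IFi/IFc) × 100 after blank subtraction. Mean ± SD of three independent experiments.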
# [4] = molecular target: T2, Amine oxidase [flavin-containing] B (Homo sapiens, UniProt P27338); assay: Inhibition of recombinant human MAO-B using p-tyramine as substrate preincubated for 15 mins followed by substrate addition measured after 20 mins by amplex red reagent based fluorescence assay
# T2 sequence (P27338 whole entry): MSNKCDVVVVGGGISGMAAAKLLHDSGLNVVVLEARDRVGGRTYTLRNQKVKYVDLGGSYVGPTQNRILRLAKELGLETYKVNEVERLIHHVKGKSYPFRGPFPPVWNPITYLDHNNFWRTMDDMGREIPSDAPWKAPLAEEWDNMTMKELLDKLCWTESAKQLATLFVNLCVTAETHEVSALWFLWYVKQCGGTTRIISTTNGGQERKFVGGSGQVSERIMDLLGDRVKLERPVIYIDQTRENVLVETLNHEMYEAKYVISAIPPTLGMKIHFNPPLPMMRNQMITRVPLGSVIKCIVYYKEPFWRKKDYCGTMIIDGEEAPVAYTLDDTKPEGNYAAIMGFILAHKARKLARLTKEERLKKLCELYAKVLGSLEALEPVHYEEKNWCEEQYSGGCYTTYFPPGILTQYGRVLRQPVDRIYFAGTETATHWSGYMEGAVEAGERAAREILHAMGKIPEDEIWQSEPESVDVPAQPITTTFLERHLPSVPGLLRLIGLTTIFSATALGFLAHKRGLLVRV
Structure (SMILES),Ratio IC50 [1],IC50 [2],inhibition [3],IC50 [4]
C#CCN(CCCCOc1ccc2ccc(=O)oc2c1)Cc1cccc(OC)c1,33.6,78.6 µM,38.2%,2.34 µM
C#CCN(CCOc1ccc2ccc(=O)oc2c1)Cc1ccc(C(C)C)cc1,10.1,70 µM,–,6.96 µM
C#CCN(CCCOc1ccc2ccc(=O)oc2c1)Cc1ccc(F)c(F)c1,10.1,49.2 µM,–,4.86 µM
C#CCN(CCOc1ccc2ccc(=O)oc2c1)Cc1ccc(F)c(F)c1,4.24,40.8 µM,–,9.62 µM
C#CCN(CCCOc1ccc2ccc(=O)oc2c1)Cc1cccc(OC)c1,4.94,22.7 µM,–,4.59 µM
C#CCN(CCCCOc1ccc2ccc(=O)oc2c1)Cc1ccc(F)c(F)c1,39.4,93.2 µM,30.6%,2.37 µM
C#CCN(CCCCOc1ccc2ccc(=O)oc2c1)Cc1cccc(F)c1,44.6,69.1 µM,–,1.55 µM
C#CCN(C)CCCOc1ccc2ccc(=O)oc2c1,34,36.9 µM,59.3%,1.08 µM
C#CCN(CCOc1ccc2ccc(=O)oc2c1)Cc1cccc(OC)c1,10.3,72.1 µM,–,7.01 µM
C#CCN(CCOc1ccc2ccc(=O)oc2c1)Cc1cccc(F)c1,9.64,53.3 µM,–,5.53 µM
C#CCN(CCCOc1ccc2ccc(=O)oc2c1)Cc1ccccc1,10.3,38.6 µM,–,3.74 µM
C#CCN(CCCOc1ccc2ccc(=O)oc2c1)Cc1ccc(OC)cc1,9.87,60 µM,–,6.08 µM
C#CCN(CCCCOc1ccc2ccc(=O)oc2c1)Cc1ccc(OC)cc1,48.2,54.5 µM,49.1%,1.13 µM

# Source: ChEMBL document CHEMBL4190276, “Design, synthesis and evaluation of coumarin-pargyline hybrids as novel dual inhibitors of monoamine oxidases and amyloid-β aggregation for the treatment of Alzheimer's disease” (Eur J Med Chem, 2017)
